Assay [1] concerns HT-29. The experiment in a line: In vitro cytotoxic activity against human colon HT-29 cell line. It counts as functional, cell-based. The essentials:
(§1)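 MTT assay on human cells grown in DMEM with 10% FBS and penicillin/streptomycin at 37 °C, 5% CO2. About 5000 cells/well; compounds diluted with DMSO are added after 24 h for 48 h. Then 1 mg/mL MTT (final) in serum-free, phenol-red-free RPMI for 4 h. Formazan dissolved in 2-propanol, OD 550 nm (ref 690 nm).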

Assay [2] relates to MDA-MB-231. The experiment in a line: In vitro cytotoxic activity against human breast MDA-MB-231 cell line. Type of assay: functional, cell-based. The essentials:
as §1

The subject of assay [3] is HCT-116. The experiment in a line: In vitro cytotoxic activity against human colon HCT116 cell line. Type of assay: functional, cell-based. The essentials: as §1
Assay [4] has as its system A549. The experiment in a line: In vitro cytotoxic activity against human lung A549 cell line. Type of assay: functional, cell-based. A digest of the protocol:
as §1

The test system of assay [5] is HRT-18 cell line. The experiment in a line: In vitro inhibition of HRT-18 (human colon) cell proliferation. It counts as functional, cell-based. The essentials: as §1
A further assay relates to Calf thymus DNA. The experiment in a line: In vitro inhibition of calf thymus DNA/ethidium bromide complex formation. It counts as nucleic-acid assay. The essentials:
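Ethidium displacement: compounds added to 5 mM Tris-HCl/0.5 mM EDTA buffer, pH 8, containing calf thymus DNA (1 µg/mL) and ethidium bromide (1 µg/mL). EC50 is the concentration halving DNA/ethidium complex fluorescence. Mean of two experiments.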

The next assay relates to L1210. The experiment in a line: In vitro cytotoxic activity against murine leukemia cell line L1210. It counts as functional, cell-based. The conditions noted are these: Mus musculus.
The subject of assay [6] is HT-29. The experiment in a line: In vitro cytotoxic activity against human colon HT-29 cell line ( standard deviation in parenthesis). It counts as functional, cell-based. The essentials: as §1
For assay [7], the system named is HCT-116. The experiment in a line: In vitro cytotoxic activity against human colon HCT116 cell line ( standard deviation in parenthesis). It counts as functional, cell-based. A digest of the protocol:
as §1

Assay [8] has as its system A549. The experiment in a line: In vitro cytotoxic activity against human lung A549 cell line ( standard deviation in parenthesis). Type of assay: functional, cell-based. A digest of the protocol: (§2)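 MTT assay on human tumour cells grown in DMEM with 10% FBS, penicillin and streptomycin at 37 °C, 5% CO2. About 5000 cells/well were seeded, and compounds diluted with DMSO were added after 24 h. After 48 h exposure, 1 mg/mL MTT (final) was added for 4 h. Formazan was dissolved in 2-propanol and read at 550 nm (reference 690 nm).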

Assay [9] deals with MDA-MB-231. The experiment in a line: In vitro cytotoxic activity against human breast MDA-MB-231 cell line ( standard deviation in parenthesis). It counts as functional, cell-based. A digest of the protocol:
as §1

Assay [10] has as its system HRT-18 cell line. The experiment in a line: In vitro cytotoxic activity against human colon […] cell line ( standard deviation in parenthesis). Type of assay: functional, cell-based. A digest of the protocol: as §1
The subject of assay [11] is A549. The experiment in a line: In vitro cytotoxic activity against human lung A549 cell line). It counts as functional, cell-based. A digest of the protocol:
as §2

Assay [12] has as its system HRT-18 cell line. The experiment in a line: In vitro cytotoxic activity against human colon HRT-18 cell line. It counts as functional, cell-based. A digest of the protocol: as §2

The IC50 is the midpoint of a concentration-inhibition curve. In general, EC50 refers to the concentration giving half of the maximal effect. For `COc1cccc2c1Oc1c3c(cc4c1c-2nn4CCN1CCCCC1)OC(C)(C)C=C3`, the 50% inhibitory concentration (IC50) with HT-29 [1] amounted to 6 µM; with MDA-MB-231 [2], 37 µM; in the assay with HCT-116 [3], 54 µM; with A549 [4], 31 µM; in the assay with HRT-18 cell line [5] it was 12 µM; in the assay on L1210 it was 16.5 µM. In the assay on Calf thymus DNA, this compound registered a half-maximal effective concentration (EC50) of 290 µM.

Take `CN(C)CCn1nc2c3c(c4c(cc31)OC(C)(C)C=C4)Oc1ccccc1-2`: the IC50 with HT-29 [1] is 18 µM; with MDA-MB-231 [2], 50 µM; with HCT-116 [3], 54 µM; in the assay on A549 [4], 32 µM; in the assay on HRT-18 cell line [5] it was 50 µM; in the assay with L1210, 9.8 µM. Further, the EC50 in the assay on Calf thymus DNA worked out at 431 µM.

Consider `COc1cccc2c1Oc1c3c(cc4c1c-2nn4CCN(C)C)OC(C)(C)C=C3`, for which the IC50 with HT-29 [1] was found to be 9 µM; in the assay on MDA-MB-231 [2], 48 µM; in the assay with HCT-116 [3], 51 µM; with A549 [4], 50 µM; in the assay with HRT-18 cell line [5] it was 17 µM; in the assay on L1210, 14.6 µM. The EC50 in the assay on Calf thymus DNA came out at 150 µM.

For the compound `CCN(CC)CCn1nc2c3c(c4c(cc31)OC(C)(C)C=C4)Oc1ccccc1-2`, the IC50 was 9 µM in the assay on HT-29 [1]; 9 µM with MDA-MB-231 [2]; 40 µM in the assay on HCT-116 [3]; 10 µM with A549 [4]; 5 µM with HRT-18 cell line [5]; 9.1 µM with L1210.

Take `CN1c2ccccc2-c2nn(CCOS(C)(=O)=O)c3cc4c(c1c23)C=CC(C)(C)O4`: the figures for the IC50 with HT-29 [6], in the assay with HCT-116 [7] and with L1210 were 20 µM, 49 µM and 2.5 µM, respectively.

With `Cc1c2ccncc2c(C)c2c1[nH]c1ccccc12` [ELLIPTECINE], the concentration for half-maximal inhibition (IC50) was found to be 15 µM in the assay on HT-29 [6], 10 µM with A549 [8] and 2.3 µM in the assay with MDA-MB-231 [9]. The compound also had an EC50 in the assay with Calf thymus DNA of 22.2 µM.

For the compound `COc1cccc2c1Oc1c3c(cc4c1c-2nn4CCOS(C)(=O)=O)OC(C)(C)C=C3`, half-maximal inhibition in the assay with L1210 (IC50) was put at 26.7 µM.

For the compound `CC1(C)C=Cc2c(cc3c4c(nn3CCOS(C)(=O)=O)-c3ccccc3Oc24)O1`, the IC50 was 24 µM in the assay with HT-29 [6]; 22 µM in the assay on HRT-18 cell line [10]; 33 µM in the assay on HCT-116 [7]; more than 100 µM in the assay on A549 [4]; 31.9 µM with L1210; 53 µM in the assay with MDA-MB-231 [9].

For `O=C1c2c(O)ccc(O)c2C(=O)c2c(NCCNCCO)ccc(NCCNCCO)c21` [MITOXANTRONE], it took 3.4 µM to reach a half-maximal effect in the assay with Calf thymus DNA (EC50). Also, the IC50 with MDA-MB-231 [9] came out at 1 µM.

Regarding `CC1(C)C=Cc2c(cc3c4c(nn3CCOS(C)(=O)=O)-c3ccccc3Sc24)O1`, the IC50 is 45 µM with HT-29 [6]; 30 µM in the assay on HRT-18 cell line [10]; 44 µM in the assay on HCT-116 [7]; 15 µM in the assay on L1210; more than 100 µM in the assay with MDA-MB-231 [9]. Also, the concentration for a half-maximal effect (EC50) in the assay with Calf thymus DNA is more than 500 µM.

In the case of `CC1(C)C=Cc2c(cc3c4c(nn3CCO)-c3ccccc3Oc24)O1`, the half-inhibitory concentration (IC50) with HT-29 [1] is 12 µM; in the assay with MDA-MB-231 [2] it was 100 µM; in the assay on HCT-116 [3], 28 µM; in the assay on A549 [4], more than 100 µM; with HRT-18 cell line [5], 4 µM; in the assay with L1210 it was more than 10 µM.

Turning to `CC1(C)C=Cc2c(cc3c4c(nn3CCN3CCCCC3)-c3ccccc3Oc24)O1`, the half-inhibitory concentration (IC50) in the assay on HT-29 [1] was 6.5 µM; with MDA-MB-231 [2] it was 20 µM; in the assay on HCT-116 [3], 20 µM; in the assay on A549 [4], 15 µM; in the assay on HRT-18 cell line [5], 10 µM; in the assay on L1210, 10.1 µM.

On to `COc1cccc2c1Oc1c3c(cc4c1c-2nn4CCO)OC(C)(C)C=C3`, for which the IC50 in the assay with HT-29 [1] was more than 100 µM; in the assay with MDA-MB-231 [2], more than 100 µM; in the assay with HCT-116 [3] it was 64 µM; with A549 [4] it was more than 100 µM; in the assay on HRT-18 cell line [5], more than 100 µM; in the assay with L1210, more than 10 µM. For the same compound, in the assay on Calf thymus DNA, the concentration giving a half-maximal response (EC50) is 274 µM.

Take `COc1cccc2c1Oc1c3c(cc4c1c-2nn4CCN1CCCC1)OC(C)(C)C=C3`: the IC50 with HT-29 [1] came out at 8 µM; in the assay with MDA-MB-231 [2], 11 µM; in the assay on HCT-116 [3], 43 µM; in the assay on A549 [4], 33 µM; in the assay with HRT-18 cell line [5], 60 µM; in the assay with L1210, 10.6 µM. In the assay on Calf thymus DNA, this compound registered a half-maximal effective concentration (EC50) of 71.7 µM.

Take `COc1ccc2c(c1)-c1nn(CCOS(C)(=O)=O)c3cc4c(c(c13)N2C)C=CC(C)(C)O4`: the IC50 was 18 µM in the assay on HT-29 [6]; 12 µM in the assay on HCT-116 [7]; more than 100 µM in the assay with A549 [4]; 0.4 µM in the assay on L1210; 12 µM with MDA-MB-231 [9].

As to `CC1(C)C=Cc2c(cc3c4c(nn3CCN3CCCC3)-c3ccccc3Oc24)O1`, the 50% inhibitory concentration (IC50) was 9 µM with HT-29 [1]; 12 µM in the assay with MDA-MB-231 [2]; 42 µM in the assay with HCT-116 [3]; 27 µM with A549 [4]; 30 µM in the assay with HRT-18 cell line [5]; 8.3 µM in the assay with L1210.

As for `COc1cc2c(c3c1c(=O)c1ccccc1n3C)C=CC(C)(C)O2` [ACRONINE], the IC50 in the assay with HT-29 [1], with HCT-116 [3], in the assay on A549 [11] and in the assay with HRT-18 cell line [12] was more than 100 µM in each case. For the same compound, the EC50 in the assay with Calf thymus DNA stood at 270 µM.

As for `CCN(CC)CCn1nc2c3c(c4c(cc31)OC(C)(C)C=C4)Oc1c(OC)cccc1-2`, the concentration for half-maximal inhibition (IC50) in the assay with HT-29 [1] was 9 µM; in the assay with MDA-MB-231 [2], 11 µM; with HCT-116 [3], 41 µM; with A549 [4], 33 µM; with HRT-18 cell line [5] it was 30 µM; in the assay on L1210, 9.9 µM. The compound further returned an EC50 in the assay with Calf thymus DNA of 273 µM.
